Converted amounts (≈) assume the structure as drawn.
Tests used:
Leishmania donovani = test: Antileishmanial activity against axenic amastigote stage of Leishmania donovani […] after 72 hrs by alamar blue assay; type: functional, organism-based; conditions: MHOM/ET/67/L82, L6, 72 h
Method in brief: (§1)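 In vitro screens of parasites and host cells: T. b. rhodesiense STIB900 trypomastigotes, T. cruzi Tulahuen C4 intracellular amastigotes, L. donovani MHOM-ET-67/L82 axenic amastigotes, P. falciparum K1 erythrocytic stage, and L6 rat skeletal myoblasts […] for toxicity. Values are means of two independent determinations.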

L6 = test: Cytotoxicity against rat L6 cells after 72 hrs by alamar blue assay; type: cell-based; conditions: L6, 72 h
Method in brief: as §1, with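 “toxicity. […]” for “toxicity.”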

[1] = test system: Trypanosoma brucei rhodesiense; test: Antitrypanosomal activity against trypomastigotes of Trypanosoma brucei rhodesiense […] after 72 hrs by alamar blue assay; type: functional, organism-based; conditions: STIB 900, L6, 72 h
Method in brief: as §1, with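 “toxicity. […]” for “toxicity.”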

Trypanosoma cruzi = test: Antitrypanosomal activity against intracellular amastigote stage of Trypanosoma cruzi Tulahuen C2C4 infected in rat L6 cells after 96 hrs by spectrophotometric analysis; type: functional, organism-based; conditions: Tulahuen C2C4, L6, 96 h; method in brief: as §1
Plasmodium falciparum = test: Antimalarial activity against chloroquine and pyrimethamine-resistant Plasmodium falciparum […] assessed as [3H]-hypoxanthine incorporation after 48 hrs by liquid scintillation counting; type: functional, organism-based
Method in brief: as §1, with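 “toxicity. […]” for “toxicity.”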

[2] = Selectivity index, ratio of IC50 for rat L6 cells to IC50 for axenic amastigote stage of Leishmania donovani MHOM/ET/67/L82; type: toxicity, cell-based; conditions: read-out: Ratio IC50
Method in brief: (§2)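 Selectivity index is calculated as the L6 myoblast IC50 divided by the IC50 against the respective parasite. Both IC50s are in µg/mL and are means of two independent determinations.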

[3] = Selectivity index, ratio of IC50 for rat L6 cells to IC50 for intracellular amastigote stage of Trypanosoma cruzi Tulahuen C2C4; type: toxicity, cell-based; conditions: read-out: Ratio IC50; method in brief: as §2
[4] = Selectivity index, ratio of IC50 for rat L6 cells to IC50 for trypomastigotes of Trypanosoma brucei rhodesiense STIB 900; type: toxicity, cell-based; conditions: read-out: Ratio IC50; method in brief: as §2
[5] = Selectivity index, ratio of IC50 for rat L6 cells to IC50 for chloroquine and pyrimethamine-resistant Plasmodium falciparum K1; type: toxicity, cell-based; conditions: read-out: Ratio IC50; method in brief: as §2

SMILES	IC50 (Leishmania donovani) [µg/mL]	IC50 (L6) [µg/mL]	IC50 [1] [µg/mL]	IC50 (Trypanosoma cruzi) [µg/mL]	IC50 (Plasmodium falciparum) [µg/mL]	selectivity ratio [2]	selectivity ratio [3]	selectivity ratio [4]	selectivity ratio [5]
O=C(NC(=O)c1ccccc1O)c1ccc(C(F)(F)F)cc1	0.57 (≈ 1.84 µM)	13 (≈ 42 µM)	70 (≈ 226 µM)	50 (≈ 162 µM)	3.8 (≈ 12.3 µM)				
Cc1ccc(C(=O)NC(=O)c2ccccc2O)cc1	3.2 (≈ 12.5 µM)	46 (≈ 180 µM)	> 100	38 (≈ 149 µM)	1.4 (≈ 5.48 µM)	14	1.2	< 0.46	33
CC(C)c1ccc(C(=O)NC(=O)c2ccccc2O)cc1	1.3 (≈ 4.59 µM)	19 (≈ 67.1 µM)	65 (≈ 229 µM)	2 (≈ 7.06 µM)	1.5 (≈ 5.29 µM)	14	9.5	0.29	12
Nc1ccc(C(=O)NC(=O)c2ccccc2O)cc1	7.8 (≈ 30.4 µM)	39 (≈ 152 µM)	46 (≈ 180 µM)	40 (≈ 156 µM)	3.9 (≈ 15.2 µM)	5	0.98	0.84	10
COC(=O)CCC(=O)Nc1ccc(C(=O)NC(=O)c2ccccc2O)cc1	22 (≈ 59.4 µM)	> 50	> 50	> 50	21 (≈ 56.7 µM)	> 2.3			> 2.4
CC(C)(C)c1ccc(C(=O)NC(=O)c2ccccc2O)cc1	0.14 (≈ 0.471 µM)	2.3 (≈ 7.73 µM)	61 (≈ 205 µM)	6 (≈ 20.2 µM)	0.029 (≈ 0.0975 µM)	17	0.38	0.038	80
O=C(NC(=O)c1ccccc1O)c1ccc(-c2ccccc2)cc1	7.4 (≈ 23.3 µM)	> 100	87 (≈ 274 µM)	7.7 (≈ 24.3 µM)	3.9 (≈ 12.3 µM)	> 14	> 13	> 1.2	> 26
O=C(NC(=O)c1ccccc1O)c1ccc(F)cc1	1.6 (≈ 6.17 µM)	38 (≈ 147 µM)	64 (≈ 247 µM)	51 (≈ 197 µM)	1.5 (≈ 5.79 µM)	23	0.75	0.6	25
O=C(NC(=O)c1ccccc1O)c1ccc(OC(F)(F)F)cc1	5.3 (≈ 16.3 µM)	84 (≈ 258 µM)	65 (≈ 200 µM)	72 (≈ 221 µM)	22 (≈ 67.6 µM)				
N#Cc1ccc(C(=O)NC(=O)c2ccccc2O)cc1	12 (≈ 45.1 µM)	55 (≈ 207 µM)	> 100	100 (≈ 376 µM)	14 (≈ 52.6 µM)	4.7	0.55	< 0.55	3.9
CS(=O)(=O)c1ccc(C(=O)NC(=O)c2ccccc2O)cc1	> 100	> 100	> 100	51 (≈ 160 µM)	38 (≈ 119 µM)		> 2		> 2.7
O=C(NC(=O)c1ccccc1O)c1ccc([N+](=O)[O-])cc1	11 (≈ 38.4 µM)	53 (≈ 185 µM)	> 100	56 (≈ 196 µM)	22 (≈ 76.9 µM)	4.9	0.94	< 0.53	2.4
COC(=O)c1ccc(C(=O)NC(=O)c2ccccc2O)cc1	> 50	42 (≈ 140 µM)	> 50	20 (≈ 66.8 µM)	2.9 (≈ 9.69 µM)	< 0.83	2.1	< 0.83	14
COc1ccc(C(=O)NC(=O)c2ccccc2O)cc1	1.7 (≈ 6.27 µM)	39 (≈ 144 µM)	50 (≈ 184 µM)	31 (≈ 114 µM)	1.6 (≈ 5.9 µM)	23	1.3	0.78	24
CCOc1ccc(C(=O)NC(=O)c2ccccc2O)cc1	0.45 (≈ 1.58 µM)	17 (≈ 59.6 µM)	60 (≈ 210 µM)	4.1 (≈ 14.4 µM)	1 (≈ 3.51 µM)	37	4.1	0.28	17
CCCCOc1ccc(C(=O)NC(=O)c2ccccc2O)cc1	0.94 (≈ 3 µM)	13 (≈ 41.5 µM)	55 (≈ 176 µM)	11 (≈ 35.1 µM)	0.26 (≈ 0.83 µM)	14	1.2	0.23	50
O=C(NC(=O)c1ccccc1O)c1ccc(OCc2ccccc2)cc1	1.5 (≈ 4.32 µM)	64 (≈ 184 µM)	62 (≈ 178 µM)	4.4 (≈ 12.7 µM)	4.1 (≈ 11.8 µM)	42	15	1	16

SMILES	IC50 (Leishmania donovani) [µg/mL]	IC50 (L6) [µg/mL]	IC50 [1] [µg/mL]	IC50 (Trypanosoma cruzi) [µg/mL]	IC50 (Plasmodium falciparum) [µg/mL]	selectivity ratio [2]	selectivity ratio [3]	selectivity ratio [4]	selectivity ratio [5]
CN(C)c1ccc(C(=O)NC(=O)c2ccccc2O)cc1	18 (≈ 63.3 µM)	54 (≈ 190 µM)	81 (≈ 285 µM)	37 (≈ 130 µM)	0.49 (≈ 1.72 µM)	3	1.4	0.66	110
CCN(CC)c1ccc(C(=O)NC(=O)c2ccccc2O)cc1	0.91 (≈ 2.91 µM)	8.2 (≈ 26.3 µM)	> 50	2.8 (≈ 8.96 µM)	0.005 (≈ 0.016 µM)				
O=C(NC(=O)c1ccccc1O)c1ccc(N2CCOCC2)cc1	16 (≈ 49 µM)	> 50	> 50	> 50	0.18 (≈ 0.552 µM)	> 3.1			> 272
O=C(CCCCCCC(=O)Nc1ccc(C(=O)NC(=O)c2ccccc2O)cc1)NO	> 100	> 100	65 (≈ 152 µM)	49 (≈ 115 µM)	3.5 (≈ 8.19 µM)		> 2.1	> 1.5	> 29
O=C(NC(=O)c1ccccc1O)c1ccc2ccccc2c1	1 (≈ 3.43 µM)	21 (≈ 72.1 µM)	26 (≈ 89.3 µM)	8.5 (≈ 29.2 µM)	0.22 (≈ 0.755 µM)	20	2.4	0.78	94
COc1ccc2cc(C(=O)NC(=O)c3ccccc3O)ccc2c1	1.4 (≈ 4.36 µM)	56 (≈ 174 µM)	42 (≈ 131 µM)	5.1 (≈ 15.9 µM)	0.98 (≈ 3.05 µM)	40	11	1.3	57
O=C(NC(=O)c1ccccc1O)c1cccc(CCl)c1	0.16 (≈ 0.552 µM)	1.8 (≈ 6.21 µM)	20 (≈ 69 µM)	17 (≈ 58.7 µM)	4.4 (≈ 15.2 µM)	11	0.1	0.087	0.4
O=C(NC(=O)c1ccc(Cl)cc1Cl)c1ccccc1O	11 (≈ 35.5 µM)	62 (≈ 200 µM)	> 100	58 (≈ 187 µM)	14 (≈ 45.1 µM)	5.5	1.1	< 0.62	4.4
O=C(NC(=O)c1ccccc1O)c1ccc2c(c1)OCO2	> 50	24 (≈ 84.1 µM)	> 50	27 (≈ 94.7 µM)	4.2 (≈ 14.7 µM)	< 0.47	0.86	< 0.47	5.6
COc1cc(C(=O)NC(=O)c2ccccc2O)cc(OC)c1OC	3.2 (≈ 9.66 µM)	21 (≈ 63.4 µM)	79 (≈ 238 µM)	40 (≈ 121 µM)	0.78 (≈ 2.35 µM)	6.5	0.51	0.26	26
O=C(NC(=O)C1CCCCC1)c1ccccc1O	6 (≈ 24.3 µM)	55 (≈ 222 µM)	> 100	16 (≈ 64.7 µM)	13 (≈ 52.6 µM)	9.2	3.4	< 0.55	4.4
Cc1occc1C(=O)NC(=O)c1ccccc1O	2 (≈ 8.16 µM)	16 (≈ 65.2 µM)	48 (≈ 196 µM)	36 (≈ 147 µM)	4.7 (≈ 19.2 µM)	7.8	0.44	0.33	3.4
CCc1ccc(C(=O)Nc2n[nH]c3ccccc23)cc1	3 (≈ 11.3 µM)	8.2 (≈ 30.9 µM)	8.2 (≈ 30.9 µM)	8.9 (≈ 33.5 µM)	8.5 (≈ 32 µM)				
CCc1ccc(-c2noc(-c3ccccc3O)n2)cc1		> 100	61 (≈ 229 µM)	39 (≈ 146 µM)	27 (≈ 101 µM)	> 1	> 2.6	> 1.6	> 3.7
O=C(NC(=O)c1ccccc1O)c1ccccc1O	1.9 (≈ 7.39 µM)	39 (≈ 152 µM)	62 (≈ 241 µM)	14 (≈ 54.4 µM)	1.1 (≈ 4.28 µM)	21	2.8	0.63	36
Nc1nc(N)nc(Nc2ccc([As]3SCC(CO)S3)cc2)n1 (stereo not given) [MELARSOPROL]			0.005						
